# High-throughput results (PubChem)
# Shown are actives, neighbours in structure and some others; about 2.2% of the full set was active somewhere.
# NF-kB neuron act: activators of NF-kB expression in neurons, primary screen, cell-based, HTS; human neuronal cells, NF-kB reporter expression; active compounds read high; fold change at 12.5 µM; hit rate 1.6% among 190,000; AID 1239, 2008; in the data active means fold change above about 3.3
# APP 5'UTR act: activators of APP 5'UTR luciferase reporter, primary screen, SH-SY5Y cells. SH-SY5Y APP 5'UTR luciferase reporter, luminescence; zero percent = DMSO vehicle wells. activation, % at 2 µM. hit rate 1% among 190,000;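 active means activation above a set limit, based on mean plus 3 SD of controls, cut at about 140% in these data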
# FLuc stim CS: FLuc activators, initial screening, artefact control for FLuc-dependent activation tests, biochemical, ATPlite luminescence | ATPlite luciferase biochemical, 10 min; 0 = ATP-free wells, 1 = DMSO control | Luciferin 4-monooxygenase (Photinus pyralis), P08659 | activation factor at 10 µM | 200,000 tested, under 10 active;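 active means luciferase activation factor, scaled between plate controls, of at least 2 with compound at 10 µM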
# Target sequence (P08659 whole entry, looked up): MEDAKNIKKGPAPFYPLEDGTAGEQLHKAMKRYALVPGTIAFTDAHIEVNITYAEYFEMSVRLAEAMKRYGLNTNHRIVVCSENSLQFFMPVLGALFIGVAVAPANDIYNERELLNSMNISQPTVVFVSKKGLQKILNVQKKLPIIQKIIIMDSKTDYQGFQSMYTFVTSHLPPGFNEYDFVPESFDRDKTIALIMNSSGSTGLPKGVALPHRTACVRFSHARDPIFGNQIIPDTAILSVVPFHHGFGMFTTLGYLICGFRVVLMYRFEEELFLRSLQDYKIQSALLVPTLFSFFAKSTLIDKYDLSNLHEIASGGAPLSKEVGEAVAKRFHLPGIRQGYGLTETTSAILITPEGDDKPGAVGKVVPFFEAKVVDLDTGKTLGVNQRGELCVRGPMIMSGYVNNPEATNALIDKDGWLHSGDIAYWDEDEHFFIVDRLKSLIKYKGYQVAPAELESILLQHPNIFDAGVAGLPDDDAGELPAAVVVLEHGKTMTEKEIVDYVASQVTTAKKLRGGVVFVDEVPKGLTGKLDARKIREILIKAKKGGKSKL
#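 Assay system: Luciferase/luciferin reagent mix; Medium: PBS as buffer for the ATP substrate; Dosing: test compounds dosed from 2 mM stocks in 100% DMSO; Times: 10 min, room temperature; Signal: luminescence from luciferase reaction; Read-out: luciferase activation; Controls: No-ATP low control, compound-free enzyme-plus-ATP high control.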
# FLuc inh counter: firefly luciferase enzyme inhibitors, primary screen, artefact control for luciferase-based inhibitor screens, biochemical, luminescence, ATPLite | Luciferin 4-monooxygenase (Photinus pyralis), P08659 | 10 min | inhibition, % at 10 µM | hit rate 1.5% among 200,000;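 active means inhibition above about 50% when tested at 10 µM, limit read from the data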
# TRAIL sens C8: viability loss with TRAIL in NB7+C8 cells, primary screen, TRAIL sensitizer project, cell-based, ATPlite luminescence; hit rate 1% among 360,000; inhibition (viability loss, TRAIL sensitization), % at 10 µM; AID 624354, 2012;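 active means compounds causing at least 50% loss of cell viability in the single-dose screen, relative to plate controls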
# PPC-1+TRAIL kill: compounds killing PPC-1 cancer cells with TRAIL present, primary screen, TRAIL potentiator project, ATPLite luminescence, uHTS | PPC-1 cells + TRAIL, ATPLite viability luminescence | cell killing (% activity), % at 4 µM or 5 µM | hit rate 0.41% among 220,000 | AID 1443, 2008;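 active means cell killing above 50% in the first pass at 4 µM, then a duplicate retest at 5 µM averaging 50% or more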;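 further: plate controls were cells with TRAIL plus DMSO for no effect and medium-only wells lacking cells for full effect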
# Active calls of the source: *; nt = not tested or not shown.
SMILES,NF-kB neuron act,APP 5'UTR act,FLuc stim CS,FLuc inh counter,TRAIL sens C8,PPC-1+TRAIL kill
CC(C)c1onc(C(=O)Nc2cccc(Cl)c2)c1[N+](=O)[O-],0.91,17,1,-2,0,13
O=C(CCNS(=O)(=O)c1cccs1)NC1CCN(Cc2ccccc2)CC1,1.1,0,1,-1,-5,-4
Cc1cccnc1Nc1nc(-c2ccccn2)cs1,7.5*,-93,0.6,44,49*,0
COc1cc(CNc2ccc(N3CCCC3)cc2)ccc1OCc1ccccc1,1.1,84,0.7,35,23,2
CCc1ccc(CN(C(=O)c2cc3ccccc3oc2=O)C2CCS(=O)(=O)C2)cc1 (stereo unspecified),4.1*,105,1,5,-23,-13
COc1cccc(NC(=O)NC(=O)c2c(C)cc(Cl)nc2Cl)c1,nt,nt,nt,nt,-9,nt
COCC(C)NC(=O)c1nn(Cc2ccccc2)c(=O)c2ccccc12 (stereo unspecified),nt,nt,nt,nt,9,nt
CCOC(=O)C[C@@H]1OC[C@H](CO)N1S(=O)(=O)c1ccc(C)cc1,nt,nt,nt,nt,-9,nt
NC(=O)c1ccccc1N/C=C/C(=O)c1ccco1,1.5,78,0.6,40,12,19
COc1ccccc1NC(=O)Nc1ccc2c(c1)nnn2C,1.6,29,0.7,34,54*,40
Cc1ccc(N=Nc2ccc3ccccc3c2O)cc1,nt,nt,nt,nt,75*,nt
Cc1cccnc1Nc1nc(-c2ccccc2)cs1,nt,nt,nt,nt,11,nt
Cc1ccc(C(=O)/C=C/c2ccc3c(c2)OCO3)o1,1.8,21,0.2,80*,-10,9
O=C(/C=C/c1ccc2c(c1)OCO2)c1ccc[nH]1,1.4,188*,0.2,76*,25,25
Cc1ccc(C(=O)Nc2cccc3ccccc23)cc1,nt,nt,nt,nt,-3,nt
CCN(CC)c1ccc2c(c1)OC(N)=C(C#N)C2c1cccnc1 (stereo unspecified),3.5*,-94,1.1,-5,4,-17
CCOC(=O)c1sc(NC(=O)c2cccc(S(=O)(=O)N3CCc4ccccc43)c2)c(C#N)c1C,nt,nt,nt,nt,46*,18
C(=N\N=C\c1ccccn1)/c1ccccn1,nt,nt,nt,nt,15,nt
O=[N+]([O-])c1cc(Cl)ccc1-c1nc(-c2ccccc2)no1,13*,122,0.3,67*,47,27
Clc1cc(Br)ccc1OCCN1CCOCC1,1.3,9,1,-1,1,39
Brc1ccc2nc(-c3c[nH]c4ccccc34)cn2c1,1,213*,0.4,58*,37,12
CCCCCC(=O)Nc1ccc(-c2csc(N)n2)cc1,nt,-1,0.8,21,2,0
Cc1[nH]n(-c2ccccc2)c(=O)c1/C=N/NC(=O)c1ccc(O)cc1O,nt,nt,nt,nt,42,nt
C=CC(=O)Nc1cccc(Nc2nc(N[C@H]3CC[C@H](N(C)C)CC3)nc3c2ncn3C(C)C)c1,nt,nt,nt,nt,83*,nt
COc1ccc(-c2cc(-c3nc4ccccn4c3NCc3ccccc3)ccc2OC)cc1,nt,nt,nt,nt,78*,nt
SMILES,NF-kB neuron act,APP 5'UTR act,FLuc stim CS,FLuc inh counter,TRAIL sens C8,PPC-1+TRAIL kill
Cn1c(NC(=O)c2cc(-c3ccc4c(c3)OCO4)nc3ccccc23)cc(=O)n(C)c1=O,1.7,27,0.3,72*,38,41
Cc1cc(C(=O)COC(=O)c2ccc[nH]c2=O)c(C)n1C,0.59,1,0.6,38,33,26
COc1ccc(C/C(N)=N/OC(=O)CCc2ccccc2)cc1,nt,nt,nt,nt,-11,nt
Cc1ccnc(NC(=O)c2sc3ccccc3c2Cl)c1,3.6*,148*,0.1,92*,92*,76*
O=C(Nc1nc2ccc(S(=O)(=O)N3CCCCC3)cc2s1)c1cccnc1,0.87,-8,1,-4,-18,8
CCCCn1c(=O)[nH]c(=O)c2c1nc(CN1C(=O)c3ccccc3S1(=O)=O)n2CCC,0.75,19,1.1,-8,-7,41
COc1ccccc1NC(=O)C(=O)c1cn(CC(=O)N2CCOCC2)c2ccccc12,nt,nt,nt,nt,4,nt
O=C1NC(=S)S/C1=C/c1ccc(N2CCOCC2)o1,1.2,-13,0.4,64*,17,25
COc1cccc(-c2noc(-c3ccc(Cl)nc3)n2)c1,4.9*,124,0.7,31,22,1
Cc1cc2[nH]c3ccccc3c2c(C)n1,0.5,-5,1.1,-7,5,-7
CCOC(=O)c1sc(N(Cc2ccccc2)C(=O)CCl)nc1C,nt,nt,nt,nt,87*,nt
O=C(NCCOc1ccccc1)c1cccc2c1C(=O)c1ccc(Cl)cc1S2(=O)=O,nt,nt,nt,nt,55*,nt
Cc1nc2cc(-c3ccc(F)cc3)[nH]n2c(=O)c1C,nt,nt,nt,nt,21,nt
N/C(=N\OC(=O)c1ccc2c(c1)OCO2)c1cccc([N+](=O)[O-])c1,3.2,85,0,96*,4,10
COc1ccccc1OCc1cc(-c2ccccc2)no1,4.3*,80,0.8,20,6,0
O=C(COc1ccc2c(c1)CCC2)Nc1ccccn1,nt,nt,nt,nt,84*,nt
O=C(CSCc1ccco1)c1cccs1,1.9,170*,0.8,17,11,6
Cc1ccc(-c2nc(CS(=O)CC(=O)NCCCN3CCN(Cc4ccccc4)CC3)c(C)o2)cc1 (stereo unspecified),nt,nt,nt,nt,20,nt
CCOCCc1nnc(NC(=O)C(CC)c2ccccc2)s1 (stereo unspecified),1.2,-12,1,-1,0,-3
CC(Oc1ccc(Cl)cc1Cl)c1nc(-c2ccc(NC(=O)c3ccccn3)cc2)no1 (stereo unspecified),1.3,147*,0.7,32,14,-5
NC(=O)c1c(NC(=O)c2cccc(N3C(=O)CCC3=O)c2)sc2c1CCCCC2,nt,nt,nt,nt,83*,nt
Cc1ccc(CN(C(=O)c2cc3ccccc3oc2=O)C2CCS(=O)(=O)C2)cc1 (stereo unspecified),2,31,1,-4,-2,9
Cc1cccc(NC(=O)c2ccc3ccccc3n2)c1C,9.1*,211*,0.6,42,19,2
COn1c(SCc2cccc(Cl)c2)nc2ccccc2c1=O,0.86,-3,1.1,-6,56*,11
CCOc1cc(/C=N/Nc2cccc(C(=O)O)c2)ccc1OC(=O)c1ccccc1,12*,39,1,-3,7,16
Cc1onc(C(=O)N2CCN(Cc3ccccc3)CC2)c1[N+](=O)[O-],0.9,-13,1.1,-15,2,-16
COc1cc(/C=C/C2=NNC(=O)CC2)cc(OC)c1OC,nt,nt,nt,nt,4,nt
O=C(CSc1cnc2ccccc2n1)c1ccc(F)cc1,4.1*,189*,0.9,8,5,15
Cc1snc(SCC(=O)c2ccc(Cl)cc2)c1C#N,2.5,101,1.1,-6,-2,-17
